Experimental data: ChEMBL document CHEMBL1828604, “Antifungal activity of a series of 1,2-benzisothiazol-3(2H)-one derivatives” (Bioorg Med Chem, 2011)
In brackets after ≈: the same amount, converted by molar mass.

Legend:
Candida albicans = assay: Antifungal activity against Candida albicans CAF-2 after 24 hrs by broth microdilution method; format: functional; conditions: CAF-2, 24 h
Procedure, shortened: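 Broth microdilution per CLSI M27-A3: 1000 cells per well in RPMI, two-fold compound dilutions from 0.1 to 50 μg/ml, final volume 100 μL RPMI. MIC-50 is the lowest concentration that inhibits growth to half the OD of the untreated control.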

[1] = Cytotoxicity against human HepG2 cells after 24 hrs by neutral red cell viability assay; format: cell-based
Procedure, shortened: (§1)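 Neutral red viability assay on HepG2 human hepatoma cells at defined compound concentrations, exposure 24, 48 or 72 h. CC-50 was calculated from the viability data.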

Aspergillus fumigatus = assay: Antifungal activity against Aspergillus fumigatus AF-294 after 48 hrs by broth microdilution method; conditions: AF-294, 48 h
Candida parapsilosis = assay: Antifungal activity against Candida parapsilosis after 24 hrs by broth microdilution method; format: functional; conditions: Lodderomyces parapsilosis
Procedure, shortened: (§2)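 Broth microdilution per CLSI M27-A3 and M38-A2. 1000 cells per well in RPMI (final 100 µL) with two-fold compound dilutions from 0.1 to 50 µg/ml. MIC-50 is the lowest concentration that cuts growth to half the OD of the untreated control. Candida species are clinical strains. A. fumigatus strain is AF-294.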

[2] = Ratio of CC50 for human HepG2 cells to MIC50 for antifungal activity; format: functional
Candida tropicalis = assay: Antifungal activity against Candida tropicalis after 24 hrs by broth microdilution method; format: functional; procedure, shortened: as §2
[3] = Cytotoxicity against human HepG2 cells after 72 hrs by neutral red cell viability assay; format: cell-based; procedure, shortened: as §1
HepG2 = assay: Cytotoxicity against human HepG2 cells by MTT assay; format: cell-based
Procedure, shortened: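 MTT viability assay at defined compound concentrations in human hepatoma cell lines HepG2 and Huh7.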

[4] = Antifungal activity against Candida apicola after 24 hrs by broth microdilution method; format: functional; procedure, shortened: as §2
[5] = Cytotoxicity against human HepG2 cells after 48 hrs by neutral red cell viability assay; format: cell-based; procedure, shortened: as §1
Nakaseomyces glabratus = assay: Antifungal activity against Candida glabrata after 24 hrs by broth microdilution method; format: functional; procedure, shortened: as §2
Cryptococcus neoformans [6] = assay: Antifungal activity against Cryptococcus neoformans JEC-21 after 72 hrs by broth microdilution method; format: functional; conditions: JEC-21, 72 h; procedure, shortened: as §2
[7] = system: Meyerozyma guilliermondii; assay: Antifungal activity against Candida guilliermondii after 24 hrs by broth microdilution method; format: functional; procedure, shortened: as §2
Cryptococcus neoformans [8] = assay: Antifungal activity against Cryptococcus neoformans H-99 after 72 hrs by broth microdilution method; format: functional; conditions: H-99, 72 h; procedure, shortened: as §2
Clavispora lusitaniae = assay: Antifungal activity against Candida lusitaniae after 24 hrs by broth microdilution method; format: functional; procedure, shortened: as §2
Huh-7 = assay: Cytotoxicity against human HuH7 cells by MTT assay; format: cell-based

O=C(Cn1sc2ccccc2c1=O)NCCN1CCOCC1
MIC50 (Candida albicans): > 50 µg/mL

CN(Cc1ccccc1)C(=O)Cn1sc2ccccc2c1=O
CC50 at 24 h [1]: 62.2 µg/mL (≈ 199 µM) | MIC50 (Aspergillus fumigatus): 12.5 µg/mL (≈ 40 µM) | MIC50 (Candida parapsilosis): 1.6 µg/mL (≈ 5.12 µM) | Ratio [2]: 15 | MIC50 (Candida tropicalis): 1.6 µg/mL (≈ 5.12 µM) | MIC50 (Candida albicans): 1.6 µg/mL (≈ 5.12 µM) | CC50 at 72 h [3]: 23.2 µg/mL (≈ 74.3 µM) | Activity (HepG2): Toxic | MIC50 [4]: 1.6 µg/mL (≈ 5.12 µM) | CC50 at 48 h [5]: 25.7 µg/mL (≈ 82.3 µM) | MIC50 (Nakaseomyces glabratus): 1.6 µg/mL (≈ 5.12 µM) | MIC50 (Cryptococcus neoformans [6]): 1.6 µg/mL (≈ 5.12 µM) | MIC50 [7]: 1.6 µg/mL (≈ 5.12 µM) | MIC50 (Cryptococcus neoformans [8]): 1.6 µg/mL (≈ 5.12 µM) | MIC50 (Clavispora lusitaniae): 1.6 µg/mL (≈ 5.12 µM) | Activity (Huh-7): Toxic

CC(C(=O)NCc1ccccc1)n1sc2ccccc2c1=O (racemic)
MIC50 (Candida albicans): > 50 µg/mL

COC(=O)c1ccccc1NC(=O)Cn1sc2ccccc2c1=O
MIC50 (Candida albicans): 6.4 µg/mL (≈ 18.7 µM)

C[C@@H](NC(=O)Cn1sc2ccccc2c1=O)c1ccccc1
MIC50 (Candida albicans): 6.4 µg/mL (≈ 20.5 µM)

CCN(Cc1ccccc1)C(=O)Cn1sc2ccccc2c1=O
MIC50 (Candida albicans): 6.4 µg/mL (≈ 19.6 µM)

OC(Cn1cncn1)(Cn1cncn1)c1ccc(F)cc1F [FLUCONAZOLE]
MIC50 (Aspergillus fumigatus): 16 µg/mL (≈ 52.2 µM) | MIC50 (Candida parapsilosis): 0.4 µg/mL (≈ 1.31 µM) | MIC50 (Candida tropicalis): 16 µg/mL (≈ 52.2 µM) | MIC50 (Candida albicans): 0.2 µg/mL (≈ 0.653 µM) | MIC50 [4]: 0.2 µg/mL (≈ 0.653 µM) | MIC50 (Nakaseomyces glabratus): 3.2 µg/mL (≈ 10.4 µM) | MIC50 (Cryptococcus neoformans [6]): > 64 µg/mL | MIC50 [7]: 6.4 µg/mL (≈ 20.9 µM) | MIC50 (Cryptococcus neoformans [8]): > 64 µg/mL | MIC50 (Clavispora lusitaniae): 3.2 µg/mL (≈ 10.4 µM)

COc1ccc(CNC(=O)Cn2sc3ccccc3c2=O)cc1
MIC50 (Candida albicans): 3.2 µg/mL (≈ 9.74 µM)

CN(C(=O)Cn1sc2ccccc2c1=O)c1ccccc1
MIC50 (Candida albicans): > 50 µg/mL

CCN(CC)C(=O)Cn1sc2ccccc2c1=O
MIC50 (Candida albicans): > 50 µg/mL

O=C(Cn1sc2ccccc2c1=O)NCc1ccccc1
MIC50 (Candida albicans): 3.2 µg/mL (≈ 10.7 µM)

O=C(Cn1sc2ccccc2c1=O)Nc1ccccc1
MIC50 (Candida albicans): 6.4 µg/mL (≈ 22.5 µM)

O=C(Cn1sc2ccccc2c1=O)NCCc1ccccc1
MIC50 (Candida albicans): > 50 µg/mL

O=C(Cn1sc2ccccc2c1=O)NCc1ccc(F)cc1
MIC50 (Candida albicans): 1.6 µg/mL (≈ 5.06 µM)

COC(=O)c1cccc(NC(=O)Cn2sc3ccccc3c2=O)c1
MIC50 (Candida albicans): 12.5 µg/mL (≈ 36.5 µM)

CC(C(=O)N(C)Cc1ccccc1)n1sc2ccccc2c1=O (racemic)
MIC50 (Candida albicans): 25 µg/mL (≈ 76.6 µM)

C[C@H](NC(=O)Cn1sc2ccccc2c1=O)c1ccccc1
MIC50 (Candida albicans): 6.4 µg/mL (≈ 20.5 µM)

O=C(Cn1sc2ccccc2c1=O)NC12CC3CC(CC(C3)C1)C2
MIC50 (Candida albicans): 3.2 µg/mL (≈ 9.34 µM)

O=C(Cn1sc2ccccc2c1=O)Nc1nccs1
MIC50 (Candida albicans): > 50 µg/mL

COc1cccc(CNC(=O)Cn2sc3ccccc3c2=O)c1
MIC50 (Candida albicans): 3.2 µg/mL (≈ 9.74 µM)
